Non-standard residues stand in square brackets, D forms with d. Residues, ends and D or L forms follow the SMILES beside them. *: point of attachment. Dolaproine = CO[C@@H]([C@@H]1CCCN1)[C@@H](C)C(=O)O; Dil = CC[C@H](C)[C@H](NC)[C@@H](CC(=O)O)OC; Doe = c1ccc(C[C@H](N*)c2nccs2)cc1; X1 = C[C@@H](N*)[C@@H](O)c1ccccc1; NMeV = CN[C@H](C(=O)O)C(C)C; NMeA = CN[C@@H](C)C(=O)O; NMeAib = CNC(C)(C)C(=O)O; Ac5c = NC1(C(=O)O)CCCC1; Ac3c = NC1(C(=O)O)CC1; Aib = CC(C)(N)C(=O)O; Sar = CNCC(=O)O
Assays:
[1] = test system: BT-474; experiment: Cytotoxicity against human BT474 cells assessed as cell viability incubated fore 4 days by MTS assay; type: functional; conditions: BT-474, 96 h
In short: (§1)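 Cells seeded at low density in 96-well plates, dosed next day with 3-fold serial dilutions at 10 concentrations in duplicate. Incubated 4 days at 37C/5% CO2. Viability read by MTS reagent (1.5 h), absorbance at 490 nm. Four-parameter logistic fit. Reported as arithmetic mean GI50 (nM) with standard deviation over n individual runs, each run a duplicate readout.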

[2] = test system: MDA-MB-361; experiment: Cytotoxicity against human MDA-MB-361 cells assessed as cell viability incubated fore 4 days by MTS assay; type: functional; conditions: MDA-MB-361, 96 h; in short: as §1
[3] = test system: NCI-N87; experiment: Cytotoxicity against human NCI-N87 cells assessed as cell viability incubated fore 4 days by MTS assay; type: functional; conditions: NCI-N87, 96 h; in short: as §1
[4] = AUCt in Han Wistar rat at 20 ug/kg, iv by LC-MS/MS analysis; type: ADME, organism-based; conditions: plasma, 0.02 mg/kg
In short: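 Male Wistar Han rats (n = 3) received a single IV dose of 20 µg/kg. Serum/plasma concentrations were measured by LC-MS/MS. AUCt was taken from time zero to the last measurable concentration. Values are reported as mean ±.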

[5] = Volume of distribution at steady state in Han Wistar rat at 20 ug/kg, iv by LC-MS/MS analysis; type: ADME, organism-based; conditions: in vivo, 0.02 mg/kg, read-out: Vdss
In short: (§2)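 Male Wistar Han rats (n = 3), single IV dose of 20 µg/kg. Plasma levels by LC-MS/MS. Cmax, Tmax, AUCt (zero to last measurable concentration), systemic serum clearance, Vss and terminal t1/2 given as mean ± spread.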

[6] = Half life in Han Wistar rat at 20 ug/kg, iv by LC-MS/MS analysis; type: ADME, organism-based; conditions: in vivo, 0.02 mg/kg; in short: as §2
[7] = Clearance in Han Wistar rat at 20 ug/kg, iv by LC-MS/MS analysis; type: ADME, organism-based; conditions: in vivo, 0.02 mg/kg; in short: as §2
[8] = Fraction unbound in monkey plasma at 0.1 uM; type: ADME, cell-free, Macaca mulatta; conditions: rhesus monkey
In short: (§3)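 Plasma protein binding measured at 0.1 uM in monkey, rat and human plasma. Reported as fraction unbound.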

[9] = Fraction unbound in rat plasma at 0.1 uM; type: ADME, cell-free; in short: as §3
[10] = Fraction unbound in human plasma at 0.1 uM; type: ADME, cell-free; in short: as §3
[11] = Drug recovery in Han Wistar rat urine at 36 ug/kg, iv bolus dose; type: ADME, organism-based; conditions: 0.036 mg/kg, read-out: Drug recovery
In short: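 Single IV bolus of 36 µg/kg. Fraction of dose recovered in urine (Wistar Han rats, n = 3) and in bile (Sprague-Dawley rats, n = 3).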

[12] = Drug recovery in Han Wistar rat bile at 36 ug/kg, iv bolus dose; type: ADME, organism-based; conditions: 0.036 mg/kg, read-out: Drug recovery
[13] = Drug metabolism in human liver S9 fraction assessed as formation of NADPH-dependent oxidative metabolites; type: ADME, subcellular
[14] = Drug metabolism in rat liver S9 fraction assessed as formation of NADPH-dependent oxidative metabolites; type: ADME, subcellular
[15] = Drug metabolism in monkey liver S9 fraction assessed as formation of NADPH-dependent oxidative metabolites; type: ADME, subcellular, Macaca mulatta; conditions: rhesus monkey
[16] = Drug metabolism in human liver S9 fraction assessed as formation of amide hydrolysis products; type: ADME, subcellular
[17] = Drug metabolism in rat liver S9 fraction assessed as formation of amide hydrolysis products; type: ADME, subcellular
[18] = Drug metabolism in monkey liver S9 fraction assessed as formation of amide hydrolysis products; type: ADME, subcellular, Macaca mulatta; conditions: rhesus monkey
[19] = Drug metabolism in human liver S9 fraction assessed as formation of glucuronide conjugates; type: ADME, subcellular
[20] = Drug metabolism in rat liver S9 fraction assessed as formation of glucuronide conjugates; type: ADME, subcellular
[21] = Drug metabolism in monkey liver S9 fraction assessed as formation of glucuronide conjugates; type: ADME, subcellular, Macaca mulatta; conditions: rhesus monkey
[22] = biological target: Cytochrome P450 3A4 (Homo sapiens, UniProt P08684); experiment: Drug metabolism assessed as human recombinant CYP3A4-mediated hydroxylation occurring on N-terminus; type: ADME; conditions: recombinant enzyme
Sequence of Cytochrome P450 3A4 (P08684 whole entry): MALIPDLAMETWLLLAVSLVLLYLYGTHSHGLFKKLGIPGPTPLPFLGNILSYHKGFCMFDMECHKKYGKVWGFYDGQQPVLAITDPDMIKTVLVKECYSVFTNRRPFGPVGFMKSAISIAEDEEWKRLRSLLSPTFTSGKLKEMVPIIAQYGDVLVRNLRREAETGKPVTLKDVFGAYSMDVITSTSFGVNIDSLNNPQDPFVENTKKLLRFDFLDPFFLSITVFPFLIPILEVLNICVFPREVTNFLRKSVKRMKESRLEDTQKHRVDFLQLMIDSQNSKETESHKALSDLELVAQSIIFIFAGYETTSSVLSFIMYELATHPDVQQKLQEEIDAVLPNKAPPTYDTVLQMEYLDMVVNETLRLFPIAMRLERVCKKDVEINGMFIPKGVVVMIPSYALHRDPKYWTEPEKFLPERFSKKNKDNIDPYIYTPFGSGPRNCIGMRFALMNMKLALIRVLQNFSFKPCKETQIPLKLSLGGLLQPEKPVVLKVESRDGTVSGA

[23] = Apparent intrinsic clearance in human liver microsomes at 1 uM; type: ADME; conditions: read-out: CLH(app)
In short: (§4)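 Apparent intrinsic clearance measured at 1 μM substrate in human liver microsomes (μl/min/mg) and in human hepatocytes (μl/min/million cells).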

[24] = test system: Hepatocyte; experiment: Apparent intrinsic clearance in human liver hepatocytes at 1 uM; type: ADME, cell-based; in short: as §4
[25] = Cmax in Han Wistar rat at 20 ug/kg, iv by LC-MS/MS analysis; type: ADME, organism-based; set-up: dose 20 ug/kg, route intravenous; conditions: in vivo, 0.02 mg/kg; in short: as §2
[26] = Tmax in Han Wistar rat at 20 ug/kg, iv by LC-MS/MS analysis; type: ADME, organism-based; conditions: in vivo, 0.02 mg/kg; in short: as §2

`CC[C@H](C)[C@@H]([C@@H](CC(=O)N1CCC[C@H]1[C@H](OC)[C@@H](C)C(=O)N[C@@H](Cc1ccccc1)c1nccs1)OC)N(C)C(=O)[C@@H](NC(=O)C(C)(C)CN)C(C)C` showed a GI50 [1] of 0.25 nM, a GI50 [2] of 0.81 nM and a GI50 [3] of 1.4 nM.
Work on `CC[C@H](C)[C@@H]([C@@H](CC(=O)N1CCC[C@H]1[C@H](OC)[C@@H](C)C(=O)N[C@@H](Cc1ccccc1)c1nccs1)OC)N(C)C(=O)[C@@H](NC(=O)C(C)(C)CNC)C(C)C` yielded a GI50 [1] of 0.25 nM, a GI50 [2] of 0.41 nM and a GI50 [3] of 1.1 nM.
Work on `CC[C@H](C)[C@@H]([C@@H](CC(=O)N1CCC[C@H]1[C@H](OC)[C@@H](C)C(=O)N[C@@H](Cc1ccccc1)c1nccs1)OC)N(C)C(=O)[C@@H](NC(=O)[C@]1(C)CCCN1)C(C)C` yielded a GI50 [1] of 0.14 nM, a GI50 [2] of 0.2 nM and a GI50 [3] of 0.15 nM.
`CC[C@H](C)[C@@H]([C@@H](CC(=O)N1CCC[C@H]1[C@H](OC)[C@@H](C)C(=O)N[C@@H](Cc1ccccc1)c1nccs1)OC)N(C)C(=O)[C@@H](NC(=O)[C@@]1(C)CCCN1)C(C)C` showed a GI50 [1] of 0.11 nM, a GI50 [2] of 0.21 nM and a GI50 [3] of 0.36 nM.
For `CC[C@H](C)[C@@H]([C@@H](CC(=O)N1CCC[C@H]1[C@H](OC)[C@@H](C)C(=O)N[C@@H](Cc1ccccc1)c1nccs1)OC)N(C)C(=O)[C@@H](NC(=O)[C@]1(F)CCNC1)C(C)C`, the GI50 [1] was 0.16 nM, the GI50 [2] was 0.25 nM and the GI50 [3] was 0.59 nM.
Work on `CC[C@H](C)[C@@H]([C@@H](CC(=O)N1CCC[C@H]1[C@H](OC)[C@@H](C)C(=O)N[C@@H](Cc1ccccc1)c1nccs1)OC)N(C)C(=O)[C@@H](NC(=O)[C@@]1(F)CCNC1)C(C)C` yielded a GI50 [1] of 0.29 nM, a GI50 [2] of 0.6 nM and a GI50 [3] of 1.1 nM.
`CC[C@H](C)[C@@H]([C@@H](CC(=O)N1CCC[C@H]1[C@H](OC)[C@@H](C)C(=O)N[C@@H](Cc1ccccc1)c1nccs1)OC)N(C)C(=O)[C@@H](NC(=O)[C@]1(C)CCCCN1)C(C)C` gave a GI50 [1] of 0.16 nM, a GI50 [2] of 0.2 nM and a GI50 [3] of 0.25 nM.
`CC[C@H](C)[C@@H]([C@@H](CC(=O)N1CCC[C@H]1[C@H](OC)[C@@H](C)C(=O)N[C@@H](Cc1ccccc1)c1nccs1)OC)N(C)C(=O)[C@@H](NC(=O)[C@@]1(C)CCCCN1)C(C)C` gave a GI50 [1] of 0.35 nM, a GI50 [2] of 0.4 nM and a GI50 [3] of 0.52 nM.
Compound `CC[C@H](C)[C@@H]([C@@H](CC(=O)N1CCC[C@H]1[C@H](OC)[C@@H](C)C(=O)N[C@@H](Cc1ccccc1)c1nccs1)OC)N(C)C(=O)[C@@H](NC(=O)[C@@H](N)C(C)C)C(C)C` (H-VV[Dil][Dolaproine]-Doe) has a GI50 [1] of 5.3 nM, a GI50 [2] of 9 nM and a GI50 [3] of 10 nM.
In the case of `CC[C@H](C)[C@@H]([C@@H](CC(=O)N1CCC[C@H]1[C@H](OC)[C@@H](C)C(=O)N[C@@H](Cc1ccccc1)c1nccs1)OC)N(C)C(=O)[C@@H](NC(=O)C1(N)CC1)C(C)C` (H-[Ac3c]V[Dil][Dolaproine]-Doe), the GI50 [1] is reported as 2.9 nM, the GI50 [2] is reported as 5.6 nM and the GI50 [3] is reported as 6.4 nM.
In the case of `CC[C@H](C)[C@@H]([C@@H](CC(=O)N1CCC[C@H]1[C@H](OC)[C@@H](C)C(=O)N[C@@H](Cc1ccccc1)c1nccs1)OC)N(C)C(=O)[C@@H](NC(=O)C1(N)CCCC1)C(C)C` (H-[Ac5c]V[Dil][Dolaproine]-Doe), the GI50 [1] is reported as 0.28 nM, the GI50 [2] is reported as 0.35 nM and the GI50 [3] is reported as 0.33 nM.
`CC[C@H](C)[C@@H]([C@@H](CC(=O)N1CCC[C@H]1[C@H](OC)[C@@H](C)C(=O)N[C@@H](Cc1ccccc1)c1nccs1)OC)N(C)C(=O)[C@@H](NC(=O)C(C)(C)N)C(C)C` (H-[Aib]V[Dil][Dolaproine]-Doe) gave an AUC(0-t) [4] of 4.51 ng·h/mL, a Vd [5] of 14.7 L/kg and a half-life [6] of 5.85 h. For the same compound, the clearance [7] was 70 mL/min/kg, the fraction unbound at 0.1 µM [8] was 0.24 and the fraction unbound at 0.1 µM [9] was 0.1. It also gave a fraction unbound at 0.1 µM [10] of 0.07, a dose excreted [11] of 8% and a dose excreted [12] of 4%. The Drug metabolism [13] was “metabolite_detected”, the Drug metabolism [14] was “metabolite_detected” and the Drug metabolism [15] was “metabolite_detected”. The Drug metabolism [16] was “metabolite_notdetected”, the Drug metabolism [17] was “metabolite_notdetected” and the Drug metabolism [18] was “metabolite_notdetected”. The Drug metabolism [19] was “metabolite_notdetected”, the Drug metabolism [20] was “metabolite_notdetected” and the Drug metabolism [21] was “metabolite_notdetected”. For the same compound, the Drug metabolism [22] was “metabolite_detected”, the GI50 [1] was 0.26 nM and the GI50 [2] was 0.19 nM. The GI50 [3] was 0.27 nM, the microsomal CLint at 1 µM [23] was 84 µL/min/mg and the “CLH(app)” value [24] was 21 µL/min/mg. It also gave a Cmax [25] of 19.4 ng/mL and a Tmax [26] of 8.4 min.
Compound `CC[C@H](C)[C@@H]([C@@H](CC(=O)N1CCC[C@H]1[C@H](OC)[C@@H](C)C(=O)N[C@@H](Cc1ccccc1)c1nccs1)OC)N(C)C(=O)[C@@H](NC(=O)[C@H](C)NC)C(C)C` (H-[NMeA]V[Dil][Dolaproine]-Doe) has a GI50 [1] of 0.23 nM, a GI50 [2] of 0.25 nM and a GI50 [3] of 0.42 nM.
For `CC[C@H](C)[C@@H]([C@@H](CC(=O)N1CCC[C@H]1[C@H](OC)[C@@H](C)C(=O)N[C@@H](Cc1ccccc1)c1nccs1)OC)N(C)C(=O)[C@@H](NC(=O)C(C)(C)NC)C(C)C` (H-[NMeAib]V[Dil][Dolaproine]-Doe), the GI50 [1] was 0.045 nM, the GI50 [2] was 0.076 nM and the GI50 [3] was 0.12 nM.
Work on `CC[C@H](C)[C@@H]([C@@H](CC(=O)N1CCC[C@H]1[C@H](OC)[C@@H](C)C(=O)N[C@@H](Cc1ccccc1)c1nccs1)OC)N(C)C(=O)[C@@H](NC(=O)[C@@H](NC)C(C)C)C(C)C` (H-[NMeV]V[Dil][Dolaproine]-Doe) yielded a GI50 [1] of 0.12 nM, a GI50 [2] of 0.09 nM and a GI50 [3] of 0.3 nM. The microsomal CLint at 1 µM [23] was 48 µL/min/mg and the CLH(app) [24] was 11 µL/min/mg.
`CC[C@H](C)[C@@H]([C@@H](CC(=O)N1CCC[C@H]1[C@H](OC)[C@@H](C)C(=O)N[C@H](C)[C@@H](O)c1ccccc1)OC)N(C)C(=O)[C@@H](NC(=O)[C@@H](NC)C(C)C)C(C)C` (H-[NMeV]V[Dil][Dolaproine]-X1) showed a GI50 [1] of 0.22 nM, a GI50 [2] of 0.49 nM and a GI50 [3] of 0.54 nM. For the same compound, the microsomal CLint at 1 µM [23] was 24 µL/min/mg and the “CLH(app)” value [24] was 3 µL/min/mg.
Work on `CC[C@H](C)[C@@H]([C@@H](CC(=O)N1CCC[C@H]1[C@H](OC)[C@@H](C)C(=O)N[C@@H](Cc1ccccc1)c1nccs1)OC)N(C)C(=O)[C@@H](NC(=O)CNC)C(C)C` (H-[Sar]V[Dil][Dolaproine]-Doe) yielded a GI50 [1] of 0.49 nM, a GI50 [2] of 0.69 nM and a GI50 [3] of 1.2 nM.
